Results as given in ChEMBL document CHEMBL1926651, “Design, synthesis, antiviral and cytostatic evaluation of novel isoxazolidine nucleotide analogues with a 1,2,3-triazole linker” (Eur J Med Chem, 2012).
The source made the active and inactive calls. No cut-off for these calls is given here.

How the values were obtained:
[1] = tested on: Human alphaherpesvirus 1; experiment: Antiviral activity against Herpes simplex virus 1 KOS infected in human HEL cells assessed as inhibition of viral plaque formation at 250 uM; type: functional, organism-based
Outline: (§1)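 Confluent host cell monolayers were inoculated with 100 CCID50 of virus in the presence of test compound at serial dilutions (250, 50, 10, … μM). Viral cytopathicity was scored once it reached completion in untreated virus-infected controls.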

[2] = tested on: Respiratory syncytial virus; experiment: Antiviral activity against Respiratory syncytial virus infected in human HeLa cells assessed as inhibition of viral plaque formation at 250 uM; type: functional, organism-based; outline: as §1
[3] = tested on: Coxsackievirus B4; experiment: Antiviral activity against Coxsackievirus B4 infected in african green monkey Vero cells assessed as inhibition of viral plaque formation at 250 uM; type: functional, organism-based; outline: as §1
[4] = tested on: L1210; experiment: Cytotoxicity against mouse L1210 cells 2 days by coulter counting; type: functional; conditions: L1210, 48 h
Outline: (§2)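 Cells were suspended at 300,000–500,000 cells/mL and added 1:1 to compound dilutions. Incubation was at 37 °C, 2 days for L1210 and 3 days for CEM, HeLa and HEL. Cells were counted with a Coulter counter. CC50 is the concentration inhibiting cell proliferation by 50%.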

[5] = tested on: Vaccinia virus; experiment: Antiviral activity against Vaccinia virus infected in human HEL cells assessed as inhibition of viral plaque formation at 250 uM; type: functional, organism-based; conditions: Orthopoxvirus vaccinia; outline: as §1
[6] = tested on: Human alphaherpesvirus 1; experiment: Antiviral activity against thymidine kinase-deficient acv-resistant Herpes simplex virus 1 KOS infected in human HEL cells assessed as inhibition of viral plaque formation at 250 uM; type: functional, organism-based
[7] = tested on: Coxsackievirus B4; experiment: Antiviral activity against Coxsackievirus B4 infected in human HeLa cells assessed as inhibition of viral plaque formation at 250 uM; type: functional, organism-based; outline: as §1
[8] = tested on: Punta Toro virus; experiment: Antiviral activity against Punta Toro virus infected in african green monkey Vero cells assessed as inhibition of viral plaque formation at 250 uM; type: functional, organism-based
[9] = tested on: Human alphaherpesvirus 3; experiment: Antiviral activity against thymidine kinase-positive Varicella Zoster virus Oka infected in human HEL cells assessed as inhibition of viral plaque formation at 250 uM; type: functional, cell-based; conditions: strain Oka vaccine
[10] = tested on: Sindbis virus; experiment: Antiviral activity against Sindbis virus infected in african green monkey Vero cells assessed as inhibition of viral plaque formation at 250 uM; type: functional, organism-based; outline: as §1
[11] = tested on: Human betaherpesvirus 5; experiment: Antiviral activity against Human cytomegalovirus AD169 infected in human HEL cells assessed as inhibition of viral plaque formation at 250 uM; type: functional, organism-based
[12] = tested on: CCRF-CEM; experiment: Cytotoxicity against human CEM cells 3 days by coulter counting; type: functional; conditions: 72 h; outline: as §2
[13] = tested on: Human immunodeficiency virus 2; experiment: Antiviral activity against Human immunodeficiency virus 2 infected in human CEM cells assessed as inhibition of virus-induced giant cell formation after 4 days by microscopic analysis; type: functional, organism-based; conditions: CCRF-CEM
Outline: (§3)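 CEM cells at about 3 × 10⁵ cells/cm³ were infected with 100 CCID50/mL of HIV-1(IIIB) or HIV-2(ROD), then seeded into wells holding test compound dilutions. After 4 days at 37 °C, virus-induced giant cell formation was scored microscopically.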

[14] = tested on: Vesicular stomatitis virus; experiment: Antiviral activity against Vesicular stomatitis virus infected in human Hela cells assessed as inhibition of viral plaque formation at 250 uM; type: functional, organism-based
[15] = tested on: Human alphaherpesvirus 2; experiment: Antiviral activity against Herpes simplex virus 2 G infected in human HEL cells assessed as inhibition of viral plaque formation at 250 uM; type: functional, organism-based; conditions: strain G
[16] = tested on: Mammalian orthoreovirus 1; experiment: Antiviral activity against Reovirus-1 infected in african green monkey Vero cells assessed as inhibition of viral plaque formation at 250 uM; type: functional, organism-based; outline: as §1
[17] = tested on: Human betaherpesvirus 5; experiment: Antiviral activity against Human cytomegalovirus Davis infected in human HEL cells assessed as inhibition of viral plaque formation at 250 uM; type: functional, organism-based
[18] = tested on: Human alphaherpesvirus 3; experiment: Antiviral activity against thymidine kinase-deficient Varicella Zoster virus 07/1 infected in human HEL cells assessed as inhibition of viral plaque formation at 250 uM; type: functional, organism-based
[19] = tested on: Feline coronavirus; experiment: Antiviral activity against Feline coronavirus infected in CrFK cells assessed as inhibition of viral plaque formation at 250 uM; type: functional, organism-based; outline: as §1
[20] = tested on: Human immunodeficiency virus 1; experiment: Antiviral activity against Human immunodeficiency virus 1 infected in human CEM cells assessed as inhibition of virus-induced giant cell formation after 4 days by microscopic analysis; type: functional, organism-based; conditions: CCRF-CEM; outline: as §3
[21] = tested on: Human respirovirus 3; experiment: Antiviral activity against Parainfluenza-3 virus infected in african green monkey Vero cells assessed as inhibition of viral plaque formation at 250 uM; type: functional, organism-based; outline: as §1
[22] = tested on: HEL; experiment: Cytotoxicity against human HEL cells 3 days by coulter counting; type: functional; conditions: 72 h; outline: as §2
[23] = tested on: Vesicular stomatitis virus; experiment: Antiviral activity against Vesicular stomatitis virus infected in human HEL cells assessed as inhibition of viral plaque formation at 250 uM; type: functional, organism-based; outline: as §1
[24] = tested on: HeLa; experiment: Cytotoxicity against human HeLa cells 3 days by coulter counting; type: functional; conditions: 72 h; outline: as §2
[25] = tested on: Felid alphaherpesvirus 1; experiment: Antiviral activity against Felid herpesvirus 1 infected in CrFK cells assessed as inhibition of viral plaque formation at 250 uM; type: functional, organism-based; outline: as §1

Structure (SMILES)	Activity [1]	Activity [2]	Activity [3]	Activity [5]	Activity [6]	Activity [7]	Activity [8]	Activity [9]	Activity [10]	Activity [11]	Activity [13]	Activity [14]	Activity [15]	Activity [16]	Activity [17]	Activity [18]	Activity [19]	Activity [20]	Activity [21]	Activity [23]	further results
CCOP(=O)(OCC)[C@@H]1C[C@@H](n2cc(-c3nccn3C)nn2)ON1C	inactive	inactive	inactive	inactive	inactive	inactive	inactive	inactive	inactive	inactive	inactive	inactive	inactive	inactive	inactive	inactive	inactive	inactive	inactive	inactive	CC50 [4]: ≥ 250 µM; CC50 [12]: > 250 µM; CC50 [22]: > 100 µM; CC50 [24]: > 250 µM; Activity [25]: inactive
CCOP(=O)(OCC)[C@@H]1C[C@H](n2cc(-c3nccn3C)nn2)ON1C	inactive	inactive	inactive	inactive	inactive	inactive	inactive	inactive	inactive	inactive	inactive	inactive	inactive	inactive	inactive	inactive	inactive	inactive	inactive	inactive	CC50 [4]: ≥ 250 µM; CC50 [12]: > 250 µM; CC50 [22]: > 100 µM; CC50 [24]: > 250 µM; Activity [25]: inactive
CCOC(=O)C1=C[C@@H](OC(CC)CC)[C@H](NC(C)=O)[C@@H](N)C1	inactive	inactive	inactive	inactive	inactive	inactive	inactive	inactive	inactive	inactive	inactive	inactive	inactive	inactive	inactive	inactive	inactive	inactive	inactive	inactive	Activity [25]: inactive
NC(=O)c1ncn([C@@H]2O[C@H](CO)[C@@H](O)[C@H]2O)n1	inactive	inactive	inactive	inactive	inactive	inactive	inactive	inactive	inactive	inactive	inactive	inactive	inactive	inactive	inactive	inactive	inactive	inactive	inactive	inactive	Activity [25]: inactive
Nc1ccn(C[C@@H](CO)OCP(=O)(O)O)c(=O)n1	inactive	inactive	inactive	inactive	inactive	inactive	inactive	inactive	inactive	inactive	inactive	inactive	inactive	inactive	inactive	inactive	inactive	inactive	inactive	inactive	Activity [25]: inactive
Nc1nc2c(ncn2COC(CO)CO)c(=O)[nH]1	inactive	inactive	inactive	inactive	inactive	inactive	inactive	inactive	inactive	inactive	inactive	inactive	inactive	inactive	inactive	inactive	inactive	inactive	inactive	inactive	Activity [25]: inactive
Nc1nc2c(ncn2COCCO)c(=O)[nH]1	inactive	inactive	inactive	inactive	inactive	inactive	inactive	inactive	inactive	inactive	inactive	inactive	inactive	inactive	inactive	inactive	inactive	inactive	inactive	inactive	Activity [25]: inactive
Nc1ncnc2c1ncn2C[C@H](O)CO	inactive	inactive	inactive	inactive	inactive	inactive	inactive	inactive	inactive	inactive	inactive	inactive	inactive	inactive	inactive	inactive	inactive	inactive	inactive	inactive	Activity [25]: inactive
O=c1[nH]c(=O)n([C@H]2C[C@H](O)[C@@H](CO)O2)cc1/C=C/Br	inactive	inactive	inactive	inactive	inactive	inactive	inactive	inactive	inactive	inactive	inactive	inactive	inactive	inactive	inactive	inactive	inactive	inactive	inactive	inactive	Activity [25]: inactive
